Article PMC3114295 (Pain, 2011)

Experiments:
male Sprague Dawley rats = assay: Bradykinin-induced thermal hyperalgesia, paw withdrawal latency; type: in vivo; details: rat hindpaw i.pl., JA-2 5 μM 25 μl 30 min before BK 0.1 μM 25 μl; n=6-10
How it was run: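 Male Sprague-Dawley rats (200-250 g), tested in the light phase after 30 min acclimation. Blinded Hargreaves thermal latency, with baseline set near 10 s and a 20 s cutoff, taken as the mean of triplicate readings at least 30 s apart. Intraplantar s.c. vehicle (50% DMSO/0.9% saline) or test compound (5 μM), 25 μl; latency read 30 min later. BK (0.1 or 1 μM, 25 μl) then injected into the same paw; latency read at 5 min.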

EP24.15 = details: read-out: Ki for inhibiting EP24.15; cited from earlier work
EP24.16 = details: EP24.15 preferentially over EP24.16; cited from earlier work
[1] = prolonged incubation in various tissues; cited from earlier work
[2] = cited from earlier work

C[C@H](NC(CCc1ccccc1)C(=O)O)C(=O)NC(C)(C)C(=O)N[C@@H](Cc1ccc(O)cc1)C(=O)Nc1ccc(C(=O)O)cc1 (stereo partly drawn) [JA-2]
effect on response to sub-threshold BK (0.1 μM), thermal hyperalgesia (male Sprague Dawley rats): resulted in a nociceptive response | Ki (EP24.15): 23 nM | times more potent at inhibiting EP24.15 than EP24.16 (selectivity) (EP24.16): 20-30 fold | retention of activity after incubation in tissues (stability) [1]: retains its activity after prolonged incubation in various tissues

N-[1-(R,S)-carboxy-3-phenylpropyl]-Ala-Ala-Tyr-p-aminobenzoate [cFP]
potentiation of antinociceptive effects of co-administered opioid peptides ([2]; co-administered with Met-enkephalin-Arg-Gly-Leu and dynorphin A1-8): potentiate the antinociceptive effects | antinociception ([2]; intracerebroventricular administration, time and dose-dependent): significant antinociception
